In series [1] the target is T1, Lysosomal acid glucosylceramidase (Homo sapiens, UniProt P04062).
T1 sequence (P04062 whole entry): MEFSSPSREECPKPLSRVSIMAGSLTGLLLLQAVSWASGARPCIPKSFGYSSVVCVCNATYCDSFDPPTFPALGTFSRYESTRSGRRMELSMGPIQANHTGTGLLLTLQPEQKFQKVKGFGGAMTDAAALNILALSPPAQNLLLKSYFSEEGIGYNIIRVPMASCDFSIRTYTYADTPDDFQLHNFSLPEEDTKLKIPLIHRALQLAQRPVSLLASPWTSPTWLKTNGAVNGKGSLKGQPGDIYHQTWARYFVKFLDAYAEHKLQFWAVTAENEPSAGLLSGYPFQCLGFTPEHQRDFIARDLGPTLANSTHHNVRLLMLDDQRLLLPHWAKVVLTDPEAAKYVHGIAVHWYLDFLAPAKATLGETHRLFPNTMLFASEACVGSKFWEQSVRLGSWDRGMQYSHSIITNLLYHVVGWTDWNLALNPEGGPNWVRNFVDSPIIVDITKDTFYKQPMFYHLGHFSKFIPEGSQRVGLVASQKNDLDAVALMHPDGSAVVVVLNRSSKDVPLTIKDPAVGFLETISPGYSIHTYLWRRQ
The experiment in a line: Inhibition of human placental beta-glucocerebrosidase.

The test system of the next series is HL-60. As to the kind of experiment: Cytotoxicity against human HL60 cells assessed as dead cells at 100 uM after 3 days by propidium iodide staining based flow cytometry. Format: cell-based. Particulars: hl-60, 72 h. Summed up:
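HL60 cells exposed to compound at 100 µM for 3 days; cytotoxicity reported as percentage of dead cells.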
A general note: Flow cytometry measures light scatter and fluorescence of single cells or particles in a stream.

For series [2], the system named is T2, Lysosomal acid glucosylceramidase (Homo sapiens), P04062 [N409S].
T2 sequence (whole entry): T1 sequence (P04062 whole entry) with N409S
The experiment in a line: Activation of beta-glucocerebrosidase N370S mutant in Goucher lymphoblasts at 50 uM after 3 days relative to control.

Molecules are shown by their SMILES. Where a chain is given by its changes, count along the chain named. pIC50: −log10 of the molar value. A value given as a limit tells only on which side of the number the result lay.

As to `CCCCCCCCN1C[C@@H](O)[C@@H](O)[C@H](O)C1=O`, the pIC50 in series [1] is 3.76. For the same molecule, in the series on HL-60, the Activity was 3.51%. Also, the fold change (FC) in series [2] stood at 6.2.
Take `CCCCCCCCCN1C[C@@H](O)[C@@H](O)[C@H](O)C1=O`: in series [1], the pIC50 was 3.99. The Activity with HL-60 turned out to be 4.71%. The fold change (FC) in series [2] came to 2.
As to `CCCCCCCCCCN1CC(NC(C)=O)[C@@H](O)C(O)C1=O` (single isomer, unassigned), in series [1], the pIC50 is less than 3.30. The Activity in the series on HL-60 is 7.58%.
For `CCCOCCN1C[C@@H](O)[C@@H](O)[C@H](O)C1=O`, the pIC50 in series [1] was less than 3.30. For the same molecule, in the series on HL-60, the Activity is listed as 2.39%. The fold change (FC) in series [2] is 3.8.
Molecule `O=C1NC[C@@H](O)[C@@H](O)[C@@H]1O` had a pIC50 in series [1] of less than 3.30. Further, the Activity with HL-60 was found to be 2.77%.
`CCCOCCCCCCN1C[C@@H](O)[C@@H](O)[C@H](O)C1=O` gave a pIC50 in series [1] of 3.90. Further, the Activity with HL-60 is recorded as 4.33%. The molecule also gave a fold change (FC) in series [2] of 3.6.
Taken in the same sequence, the figures for `O=C1[C@H](O)[C@H](O)CN1CCCCCCO` were less than 3.30, 3.57% and 1.8.
For the molecule `CCCN(CCC)CCN1C[C@@H](O)[C@@H](O)[C@H](O)C1=O`, the pIC50 in series [1] was 3.60. Further, the Activity in the series on HL-60 worked out at 3.45%. Besides, the fold change (FC) in series [2] was determined as 3.9.
Turning to `O=C1[C@@H](O)[C@H](O)[C@H](O)CN1CCCCCCO`, in series [1], the pIC50 was less than 3.30. Besides, the Activity with HL-60 came out at 3.75%. This molecule came in with a fold change (FC) in series [2] of 4.1.
On to `CC(=O)NC1CN(CCCCCCO)C(=O)C(O)[C@@H]1O` (single isomer, unassigned), for which the pIC50 in series [1] was less than 3.30. Moreover, the Activity in the series with HL-60 turned out to be 2.9%. This molecule also displayed a fold change (FC) in series [2] of 1.3.
The molecule `O=C1[C@H](O)[C@H](O)[C@H](O)CN1CCCCCCO` showed a pIC50 in series [1] of less than 3.30. In the series on HL-60, the Activity was determined as 3.23%. Further, the fold change (FC) in series [2] was 2.5.
In the case of `CCCCCCCCCCN1C[C@H](O)[C@@H](O)[C@H](O)C1=O`, in series [1], the pIC50 is 3.53. In addition, the Activity in the series with HL-60 came out at 11.2%. This molecule also showed a fold change (FC) in series [2] of 2.
The corresponding values for `O=C1[C@@H](O)[C@H](O)[C@@H](O)CN1CCCCCCO` are less than 3.30, 3.44% and 1.8.
In series [1], `CCCCCCCCN1C[C@@H](O)C(O)[C@H](O)C1` showed a pIC50 of less than 3.30. In the series with HL-60, the Activity is reported as 3.55%.
For the molecule `CCCCN1C[C@H](O)[C@@H](O)[C@H](O)[C@H]1CO`, in the series with HL-60, the Activity amounted to 2.69%.
`CCCCN1C[C@@H](O)[C@@H](O)[C@H](O)C1=O` had a pIC50 in series [1] of less than 3.30. Also, in the series with HL-60, the Activity is given as 2.78%.
Molecule `O=C1[C@@H](O)[C@H](O)[C@H](O)CN1CCO` had a pIC50 in series [1] of less than 3.30. In the series on HL-60, the Activity was found to be 2.95%.
In turn, `O=C1[C@@H](O)[C@H](O)[C@H](O)CN1Cc1ccccc1` showed a pIC50 in series [1] of less than 3.30. Besides, the Activity in the series on HL-60 is listed as 3.46%. The molecule further returned a fold change (FC) in series [2] of 3.4.
In turn, `CCCCCCCCCCN1C[C@@H](O)[C@@H](O)[C@@H](O)C1=O` gave a pIC50 in series [1] of 3.33. Moreover, the Activity in the series with HL-60 is listed as 10.22%. The fold change (FC) in series [2] is 2.9.
Take `CCCCCCCCCCN1C[C@@H](O)[C@@H](O)[C@H](O)C1=O`: the pIC50 in series [1] was 4.34. The Activity in the series on HL-60 was found to be 5.19%. The molecule further registered a fold change (FC) in series [2] of 2.1.
Molecule `CCCCCCCCCCN1C[C@@H](O)[C@@H](O)C1=O` showed a pIC50 in series [1] of 3.55. The Activity in the series with HL-60 is 6.69%. Further, in series [2], the fold change (FC) came to 1.5.

The pIC50 is the IC50 on a negative log10 scale, so that one unit is a factor of ten. High values mean a low IC50, low ones a high IC50.

For the origin of these results see ChEMBL document CHEMBL1138500 (J Med Chem, 2009).
